pIC50: −log10 of the molar value.

In one experiment the test system is HFF. In words: Visual cytotoxicity was scored on HFF cells at time of HCMV plaque enumeration. It counts as functional, cell-based. The settings on record: Homo sapiens. The gist of the method:
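Uninfected stationary HFF cells from the HCMV plaque assay plates, inspected microscopically for cytotoxicity at the time plaques were counted (7–10 days, 37 °C).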

The test system of the next experiment is Human alphaherpesvirus 1. Briefly: Antiviral activity was measured by plaque assay against HSV-1 virus by ELISA method. It counts as functional, organism-based. The essentials:
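HSV-1 (KOS) in BSC-1 cells, 10 000 cells/well seeded in MEM(E) + 10% calf serum, overnight at 37 °C; drug in quadruplicate plus 100 pfu/well virus; 3 days at 37 °C. ELISA read-out with HRP-rabbit anti-HSV-1 and TMB, absorbance at 450/570 nm. Percent reduction vs virus-only wells; IC50 by linear regression on log concentration.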
Background: An ELISA detects its analyte on a solid surface through an enzyme-linked reagent.

Another experiment deals with KB. In words: Inhibition of KB cell growth was determined. It counts as functional, cell-based. The settings on record: Homo sapiens. The gist of the method:
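KB cells seeded at 3000–5000/well and incubated overnight; compound at 6–8 concentrations in quadruplicate; 48 h at 37 °C in CO2, about two population doublings. Ethanol fixation, 0.1% crystal violet stain, acidified ethanol elution, read at 570 nm. IC50 by linear regression vs log concentration.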

Experiment [1] has as its system Human betaherpesvirus 5. Briefly: Concentration required for 50% inhibition of HCMV replication was measured using a Plaque reduction assay. It counts as functional, organism-based. The gist of the method: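 HCMV Towne (P0) plaque reduction in HFF cells, ~100 pfu/cm². After adsorption, compound in growth medium at 4–8 concentrations in duplicate wells; 7–10 days at 37 °C. Crystal violet stain, microscopic plaque count. Percent plaque reduction vs no-drug wells; IC50 by linear regression vs log concentration.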
(In a plaque reduction assay, fewer plaques than in the control indicate reduced infectivity or spread.)

Experiment [2] concerns Human betaherpesvirus 5. Briefly: Concentration required for 90% inhibition of HCMV replication was measured using a yield reduction assay. It counts as functional. The essentials:
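HCMV yield reduction in HFF cells infected at moi 0.5–1 pfu/cell. Compound in duplicate as 1:3 serial dilutions from 100 to 0.05 μM; 7 days at 37 °C. One freeze-thaw, then progeny titered by plaque count on secondary HFF plates (1:3 dilutions). IC90 from regression of percent inhibition vs log concentration.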

Take `OC[C@H]1OC(n2c(S)nc3c(Cl)cc(Cl)cc32)[C@H](O)[C@@H]1O` (stereo partly drawn): the pIC50 – broadly, the IC50 on a negative log10 scale, so that one unit is a factor of ten – is less than 4.00 in the experiment on HFF, less than 3.52 in the experiment with Human alphaherpesvirus 1, less than 3.52 in the experiment with KB and less than 4.00 with Human betaherpesvirus 5 [1].

For the compound `Nc1nc2c(Cl)cc(Cl)cc2[nH]1`, the pIC50 is 4.00 with HFF, less than 4.00 in the experiment with Human alphaherpesvirus 1 and less than 4.00 with Human betaherpesvirus 5 [1].

As to `Clc1cc(Cl)c2[nH]c(Cl)nc2c1`, the pIC50 in the experiment on HFF is 4.49; with Human alphaherpesvirus 1, less than 4.00; in the experiment on KB, less than 4.00; in the experiment on Human betaherpesvirus 5 [1], 5.29.

`O=C(O)P(=O)(O)O` [FOSCARNET] had a pIC50 in the experiment with HFF of less than 4.00.

Regarding `OC[C@H]1OC(n2c(SCc3ccccc3)nc3c(Cl)cc(Cl)cc32)[C@H](O)[C@@H]1O` (stereo partly drawn), the negative logarithm of the IC50 (pIC50) in the experiment on HFF was 4.49; in the experiment on Human alphaherpesvirus 1 it was 3.85; in the experiment on KB, 3.91; with Human betaherpesvirus 5 [1], 4.39.

Take `Nc1nc2c(ncn2COC(CO)CO)c(=O)[nH]1` [GANCICLOVIR]: the pIC50 in the experiment on HFF and in the experiment with KB was less than 4.00 in each case. Besides, the IC90 (commonly the concentration needed for an effect of 90%) in the experiment on Human betaherpesvirus 5 [2] turned out to be 1.6 µM.

Turning to `Nc1nc2c(Cl)cc(Cl)cc2n1C1O[C@H](CO)[C@@H](O)[C@H]1O` (stereo partly drawn), the pIC50 in the experiment on HFF is less than 4.00; in the experiment on Human alphaherpesvirus 1, less than 3.52; with KB, less than 3.52; with Human betaherpesvirus 5 [1] it was less than 4.00. In addition, the IC90 in the experiment on Human betaherpesvirus 5 [2] is greater than 100 µM.

In the case of `Clc1nc2c(Cl)c(Cl)ccc2[nH]1`, the pIC50 in the experiment on HFF was 4.49; in the experiment with Human alphaherpesvirus 1 it was less than 4.00; in the experiment with KB it was 4.10; in the experiment with Human betaherpesvirus 5 [1], 5.10.

Regarding `CSc1nc2c(Cl)cc(Cl)cc2n1C1O[C@H](CO)[C@@H](O)[C@H]1O` (stereo partly drawn), the pIC50 is 3.82 in the experiment with HFF, less than 3.52 in the experiment on Human alphaherpesvirus 1, 3.57 in the experiment with KB and 3.96 with Human betaherpesvirus 5 [1].

As to `OC[C@H]1OC(n2c(Cl)nc3c(Cl)c(Cl)ccc32)[C@H](O)[C@@H]1O` (stereo partly drawn), the pIC50 with HFF was less than 4.00; with Human alphaherpesvirus 1, less than 4.00; in the experiment with KB, less than 4.00; in the experiment with Human betaherpesvirus 5 [1] it was 4.80. Moreover, the IC90 with Human betaherpesvirus 5 [2] was 6 µM.

As to `OC[C@H]1OC(n2c(Cl)nc3c(Cl)cc(Cl)cc32)[C@H](O)[C@@H]1O` (stereo partly drawn), the negative-log IC50 (pIC50) in the experiment on HFF was 4.11; in the experiment on Human alphaherpesvirus 1, less than 3.52; in the experiment on KB, 3.64; in the experiment on Human betaherpesvirus 5 [1], 5.00. In addition, the 90% effect level in the experiment with Human betaherpesvirus 5 [2] (IC90) was put at 4.5 µM.

With `OC[C@H]1OC(n2c(Br)nc3c(Cl)c(Cl)ccc32)[C@H](O)[C@@H]1O` (stereo partly drawn), the negative-log IC50 (pIC50) was 3.79 in the experiment on HFF, less than 4.00 with Human alphaherpesvirus 1, less than 4.00 with KB and 5.62 in the experiment on Human betaherpesvirus 5 [1]. Also, the IC90 in the experiment on Human betaherpesvirus 5 [2] was determined as 1 µM.

In the experiment on Human betaherpesvirus 5 [2], `OC[C@H]1O[C@@H](n2c(Cl)nc3cc(Cl)c(Cl)cc32)[C@H](O)[C@@H]1O` gave an IC90 of 1.4 µM.

For the compound `OC[C@H]1OC(n2c(Br)nc3c(Cl)cc(Cl)cc32)[C@H](O)[C@@H]1O` (stereo partly drawn), the pIC50 in the experiment on HFF is 3.90; in the experiment on Human alphaherpesvirus 1, less than 3.52; with KB, 3.82; with Human betaherpesvirus 5 [1], 5.80. The 90% effect level in the experiment with Human betaherpesvirus 5 [2] (IC90) was put at 2.1 µM.

Regarding `OC[C@H]1O[C@H](n2c(Br)nc3cc(Cl)c(Cl)cc32)[C@@H](O)[C@H]1O`, in the experiment with KB, the pIC50 is less than 4.00. This compound displayed an IC90 with Human betaherpesvirus 5 [2] of 0.2 µM.

On to `[N-]=[N+]=Nc1nc2c(Cl)cc(Cl)cc2n1C1O[C@H](CO)[C@@H](O)[C@H]1O` (stereo partly drawn), for which the results for the pIC50 in the experiment on HFF and with Human betaherpesvirus 5 [1] were less than 4.00 and 3.96, respectively. Moreover, in the experiment on Human betaherpesvirus 5 [2], the IC90 stood at 41 µM.

The values are drawn from ChEMBL document CHEMBL1129960, “Design, synthesis, and antiviral evaluation of 2-substituted 4,5-dichloro- and 4,6-dichloro-1-beta-D-ribofuranosylbenzimidazoles as potential agents for human cytomegalovirus infections” (J Med Chem, 1997).
